STEP inh = blocks human striatal-enriched tyrosine phosphatase. P54829. recombinant STEP, OMFP fluorogenic substrate, fluorescence. inhibition, % at 20 µM. 360,000 compounds, 0.25% hits. AID 588621;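 active means inhibition at 20 µM, scaled per plate between control wells, above about 37%, limit read from the data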;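 further: 0% = DMSO with enzyme and substrate and 100% = substrate only without enzyme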
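Assay system: isolated STEP enzyme / Timing: 20 min at room temperature, dark / Doses: 20 µM, 1% DMSO / Technique: fluorescence intensity, excitation 480 nm, emission 540 nm / Reagent: fluorogenic phosphatase substrate OMFP at 25 µM final / Measure: percent inhibition scaled to no-enzyme and uninhibited-enzyme controls, plate-pattern corrected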
Scp-1 inhibitor = inhibitors of human Scp-1 phosphatase; Q9GZU7; Recombinant Scp1, phosphopeptide, malachite green phosphate absorbance; inhibition, % at 20 µM; 340,000 compounds, 0.88% hits;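 active means inhibition above about 50% at 20 µM, limit read from the data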;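 further: plate controls were DMSO wells with enzyme for no effect and wells lacking enzyme for full effect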
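Test system: SCP-1 phosphatase catalytic domain, residues 76-261 | Compound dosing: One concentration, 20 µM, with 1.0% DMSO | Schedule: 45 min room-temperature reaction, 5 min colour, 30 min stabiliser | Detection: Absorbance at 630 nm | Read-out basis: % inhibition of SCP-1 phosphate liberation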
LMPTP inh = blocks human LMPTP phosphatase; recombinant LMPTP-A, OMFP fluorogenic substrate, fluorescence intensity; 360,000 compounds, 0.22% hits; inhibition, % at 20 µM; AID 651560;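 active means compounds that cut the enzyme signal by at least half of the control window in the single-dose screen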;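 further: plate controls were DMSO wells with enzyme plus substrate for no effect and substrate without enzyme for full effect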
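Test system: LMPTP-A phosphatase enzyme. Amount: LMPTP-A at 0.625 nM final in the reaction. Reagent: OMFP substrate, 400 µM final. Times: 50 min at room temperature. Signal: endpoint fluorescence intensity from OMFP dephosphorylation. Read-out basis: % inhibition. Benchmarks: no-enzyme and uninhibited controls.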
DNMT1 inh = DNMT1 (human) enzyme inhibition. P26358. DNMT1 molecular beacon, Hinp1I cleavage, fluorescence. inhibition (reported as % activation of signal), % at 10 µM. 360,000 compounds, 0.83% hits. AID 588458; in the data active means inhibition above about 50%
Target sequence (P26358 504-1616 limits assumed): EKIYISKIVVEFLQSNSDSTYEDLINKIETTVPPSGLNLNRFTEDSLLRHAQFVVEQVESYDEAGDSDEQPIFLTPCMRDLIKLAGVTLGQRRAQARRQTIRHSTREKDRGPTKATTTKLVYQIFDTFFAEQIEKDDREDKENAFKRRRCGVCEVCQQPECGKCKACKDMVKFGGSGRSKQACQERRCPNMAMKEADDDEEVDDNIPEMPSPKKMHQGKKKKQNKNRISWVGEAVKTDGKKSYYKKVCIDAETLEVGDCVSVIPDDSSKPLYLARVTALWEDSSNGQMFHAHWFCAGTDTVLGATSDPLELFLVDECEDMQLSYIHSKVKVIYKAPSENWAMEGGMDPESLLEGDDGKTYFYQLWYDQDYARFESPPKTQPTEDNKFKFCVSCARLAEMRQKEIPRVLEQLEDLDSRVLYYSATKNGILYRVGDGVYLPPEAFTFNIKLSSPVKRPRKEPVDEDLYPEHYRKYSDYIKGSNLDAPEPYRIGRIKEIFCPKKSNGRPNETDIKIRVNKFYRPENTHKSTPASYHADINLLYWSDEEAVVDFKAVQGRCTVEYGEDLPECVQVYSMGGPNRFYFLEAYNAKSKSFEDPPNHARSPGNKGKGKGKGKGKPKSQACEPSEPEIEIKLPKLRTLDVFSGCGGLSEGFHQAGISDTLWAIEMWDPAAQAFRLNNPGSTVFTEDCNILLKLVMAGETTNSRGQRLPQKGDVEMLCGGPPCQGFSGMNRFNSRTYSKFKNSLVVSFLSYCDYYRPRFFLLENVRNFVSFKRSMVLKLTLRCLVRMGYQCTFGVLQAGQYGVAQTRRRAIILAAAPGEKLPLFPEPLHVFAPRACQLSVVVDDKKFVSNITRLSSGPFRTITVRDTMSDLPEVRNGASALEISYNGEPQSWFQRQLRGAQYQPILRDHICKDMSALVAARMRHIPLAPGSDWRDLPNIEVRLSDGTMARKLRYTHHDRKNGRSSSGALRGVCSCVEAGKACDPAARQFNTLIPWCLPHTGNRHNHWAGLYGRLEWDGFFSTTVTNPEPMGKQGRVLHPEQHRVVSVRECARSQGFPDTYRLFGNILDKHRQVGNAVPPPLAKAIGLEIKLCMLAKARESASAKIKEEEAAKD
HKDC1 inhibitor = inhibitors of human hexokinase HKDC1; 340,000 compounds, 0.16% hits; AID 493160; Q2TB90; recombinant HKDC1, G6PDH/diaphorase resazurin coupled fluorescence; inhibition, % at 20 µM;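 active means inhibition above about 35% when tested at 20 µM, limit read from the data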;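 further: plate controls were DMSO wells with enzyme for no effect and DMSO wells lacking enzyme for full effect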
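Assay system: recombinant HKDC1 hexokinase; detection: coupled resazurin fluorescence, excitation 525 nm, emission 613 nm; benchmarks: DMSO-plus-enzyme-mix negative control, buffer-substituted positive control; compound dosing: single 20 µM dose; schedule: 90 min at room temperature in dark; also added: glucose plus 1 mM ATP as hexokinase substrates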
SUMO1 PPI mod = alters human SUMO1 binding to SIM partners. SUMO1 binding to a labelled peptide, TR-FRET, 1 h. inhibition, % at 20 µM. 360,000 compounds, 0.33% hits. AID 602429; in the data active means inhibition above about 37%
Numbers without * were called inactive; . = no result given; + = active, no number. In the library only some 1.8% were active in any assay of this set; here they are far more common.

SMILES | STEP inh | Scp-1 inhibitor | LMPTP inh | DNMT1 inh | HKDC1 inhibitor | SUMO1 PPI mod
O=C(/C=C/c1cccc([N+](=O)[O-])c1)c1cccs1 | -2 | -10 | 1 | 2 | 11 | -12
Cc1ccccc1C(=O)N1CCC(C(N)=O)CC1 | 2 | -6 | -2 | 2 | -15 | 55*
CC(/C=C/c1ccc(C)o1)=C\C(=O)O | 2 | -4 | -2 | 4 | -3 | 0
COc1ccc(N=Nc2ccc(O)c3ncccc23)cc1 | 2 | -7 | 7 | 71* | -38 | 51*
CC(Sc1nnc2ccccn12)C(=O)Nc1ccc2c(c1)OCCO2 (stereo not drawn) | -1 | 1 | 0 | -2 | 0 | 104*
COc1cccc(NC(=O)N2CCCC2C(=O)NCc2ccco2)c1 (stereo not drawn) | 0 | -1 | 0 | 0 | -2 | 2
CCc1ccccc1OCC(=O)Nc1ccc(N2CCCC2)cc1C | 0 | 1 | 5 | 53* | -4 | -39
O=C(CCc1nnc2ccc(NCc3ccco3)nn12)N1CCN(c2ccc(F)cc2)CC1 | -1 | 10 | 1 | -3 | 3 | 9
COc1ccc(OC)c(-c2oc3ccccc3c(=O)c2O)c1 | -2 | -23 | -2 | 0 | -12 | -7
CC(=O)c1ccc(S(=O)(=O)NCC(=O)NC(c2nc3ccccc3[nH]2)C(C)C)cc1 (stereo not drawn) | 0 | -8 | 1 | -6 | 2 | 5
COC(=O)c1cccc(NC(=O)Cc2coc3cc(OC)ccc23)c1 | -3 | -10 | 1 | -4 | 7 | 1
CC1=N/C(=C/c2ccco2)C(=O)O1 | 9 | 57* | -1 | 93* | 0 | 13
C/C=C/C=C\C(=O)Nc1cccc(C2=NOC3(C2)C[C@H](C(N)=O)N(C(=O)/C=C/C)C3)c1 (stereo partly drawn) | 0 | 22 | 0 | -19 | -2 | 10
O=C(NCc1ccco1)c1ccc(S(=O)(=O)N2CCOCC2)cc1 | 12 | 33 | 5 | 76* | 4 | 7
CC(=O)c1cccc(NC(=O)Cn2nc(-c3ccccc3Cl)ccc2=O)c1 | 0 | -3 | 1 | -1 | 3 | 0
O=c1cc2oc3cc(O)c(O)cc3c(-c3ccccc3O)c-2cc1O | 2 | 31 | 67* | 110* | 31 | 6
Cc1cc(N2CCN(C(=O)Nc3ccccc3C#N)CC2)c2ccccc2n1 | 2 | 6 | 51* | 0 | -4 | -1
Cc1cc(N/N=C/c2ccccc2O)nc(-c2ccccc2O)n1 | -1 | -10 | -1 | 2 | -8 | 42*
CCCCn1nnnc1C(c1ccccc1)N1CCN(c2ccc(C(F)(F)F)cc2[N+](=O)[O-])CC1 (stereo not drawn) | . | . | 2 | . | . | -2
Cc1ccc(S(=O)(=O)N(Cc2ccccc2)Cc2ccco2)cc1 | 3 | -9 | 3 | -5 | 8 | -1
COc1cccc(C(=O)Nc2cccc(C(=O)NC3=NN(c4c(Cl)cc(Cl)cc4Cl)C(=O)C3)c2)c1 | 2 | 5 | 2 | 7 | 6 | 44*
CCOC(=O)Nc1cc2c(c(N)n1)N=C(c1ccccc1)CN2 | 0 | 15 | 2 | 53* | 16 | -42
C=CCNCCOCCOc1ccccc1-c1ccccc1 | -3 | 1 | -1 | 0 | -6 | -1
Cc1ccc(S(=O)(=O)N2CCN(C(=O)c3ccccc3)CC2)cc1 | 1 | -9 | -1 | 2 | -1 | 1
COc1cc(N)ccc1NC(=O)c1cc2ccccc2o1 | 1 | -6 | -2 | -2 | 1 | 2
SMILES | STEP inh | Scp-1 inhibitor | LMPTP inh | DNMT1 inh | HKDC1 inhibitor | SUMO1 PPI mod
Oc1ccc(/C=N/NC(=S)Nc2cccnc2)c(O)c1O | 16 | 6 | 84* | 3 | 10 | 81*
Cc1ccc(C2=NOC(=O)/C2=C\C=C\c2ccccc2)cc1 | -2 | -10 | 2 | 28 | 30 | 41*
COc1cc(/C=C2\C(=O)N(c3ccc(S(N)(=O)=O)cc3)N=C2C)ccc1OC(=O)c1ccco1 | 27 | 25 | 35 | 16 | 19 | 45*
Cc1ccc(NC(=O)Cn2nnc(C(=O)NCCc3ccccc3)c2N)c(C)c1 | -2 | 18 | 41 | 53* | 2 | 3
Nc1ccc2c(c1)C/C(=C/c1ccco1)C2=O | 10 | 73* | 67* | 88* | 6 | 40*
CC(=O)c1ccc(NC(=O)c2ccc(CNc3c(N4CCCC4)c(=O)c3=O)cc2)cc1 | 2 | -7 | 0 | 1 | 1 | 0
N#Cc1c(SCC(=O)Nc2nccs2)sc2c(O)cc(=O)[nH]c12 | 34 | 68* | 31 | 43 | 6 | 20
c1coc(-c2nnc(-c3ccco3)nn2)c1 | 91* | 71* | 21 | 116* | 30 | 92*
COc1cnc(-c2ccccn2)nc1N(C)c1ccccc1 | 0 | -4 | 7 | 0 | 0 | -6
O=C(COC(=O)c1ccc([N+](=O)[O-])s1)NCc1ccc(F)cc1 | 2 | -10 | 0 | 28 | -3 | 49*
CCN1/C(=C/c2ccc3cc(C)ccc3[n+]2C)Sc2ccc3sccc3c21 | 17 | 45 | 77* | -17 | 11 | 24
Cc1n[nH]c(=O)nc1NCCN(C)C | 14 | -5 | -4 | 11 | 3 | 1
O=C(COc1ccc2c(-c3ccccc3)cc(=O)oc2c1)NCCCN1CCOCC1 | -2 | -3 | -2 | 2 | -1 | -16
O=C(c1ccccc1)N1CCN(C2c3cccc4cccc(c34)C2NS(=O)(=O)c2ccccc2)CC1 (stereo not drawn) | 0 | 0 | 2 | -9 | -34 | -1
CCOc1ccc(C(=O)NCC(=O)OCC(=O)Nc2cccc(S(=O)(=O)N3CCCC3)c2)cc1 | 2 | -6 | 0 | -1 | -3 | 48*
O=[N+]([O-])c1nn(-c2ccc(Cl)cc2)n(O)c1=NCc1cccnc1 | 1 | -8 | 2 | -2 | 2 | -28
CCOc1ccccc1-c1c2cc(O)c(=O)cc-2oc2cc(O)c(O)cc12 | -310 | 33 | 66* | + | 18 | -19
CC(=O)Nc1ccc2nc3c(=O)n(C)c(=O)n(C)c3nc2c1 | 2 | 84* | 1 | -1 | 18 | 9
COCc1c(C(=O)N2CCN(Cc3ccc(C#N)cc3)CC2)oc2ccccc12 | -1 | -5 | 0 | -1 | -7 | -3

High-throughput results: PubChem, Sanford-Burnham Center for Chemical Genomics
